From ChEMBL document CHEMBL3745683, “Regulatory effect of hydroquinone-tetraethylene glycol conjugates on zebrafish pigmentation” (Bioorg Med Chem Lett, 2016)
Calls of active or inactive are those of the source.

Legend:
[1] = Drug degradation of compound assessed as Cu2+-mediated oxidation; format: physicochemical
Summary of the method: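 Compound at 0.1 mM in 1X PBS, pH 7.4, was treated with 20 μM Cu2+. UV absorption spectra were recorded over a time course.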

[2] = Cytotoxicity against human HF16 cells assessed as decrease in cell viability at 200 uM after 24 hrs by MTT assay; format: cell-based
Summary of the method: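 HF-16 human fetal foreskin fibroblasts exposed to compound at 200 μM, with 0.1% DMSO as vehicle control, for 24 hr. Viability was read by MTT assay. Data are means ± SEM, compared against the vehicle control.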

[3] = Photostability of compound after 18 hrs under UV irradition condition; format: physicochemical
Summary of the method: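 Compound at 0.1 mM in 1X PBS, pH 7.4, was exposed to UV at ambient conditions for 18 h. UV spectra were compared before and after exposure; the HQ absorption band is at 289 nm.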

[4] = 1-Octanol-water partition coefficient, log P of the compound by UV spectrophotometry-based shake flask method; format: physicochemical
Danio rerio [5] = species on record: Danio rerio; test: Depigmentation effect on zebrafish assessed as eye color change from black to gray incubated for 63 hrs post fertilization by microscopic analysis; format: functional, organism-based
Summary of the method: (§1)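 Synchronized zebrafish embryos were kept in embryo medium containing compound at 50, 100 or 200 μM, added from DMSO to a final 0.1%. Mock control was 0.1% DMSO; positive control was HQ at 100 μM. Larval pigment spots were selected manually from dorsal-view microscope images, excluding eyes and yolk. Image analysis gave binary threshold, histogram and black-spot size; eye colour was scored visually. Data are means ± SEM versus mock.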

Danio rerio [6] = species on record: Danio rerio; test: Depigmentation effect on zebrafish assessed as increase in histogram of black spots incubated for 63 hrs post fertilization by microscopic analysis; format: functional, organism-based; summary of the method: as §1
[7] = Drug degradation assessed as hydrolysis in 1M NaOH […] by HPLC analysis; format: physicochemical; settings: buffer
Danio rerio [8] = species on record: Danio rerio; test: Depigmentation effect on zebrafish assessed as decrease in size of black spots incubated for 63 hrs post fertilization by microscopic analysis; format: functional, organism-based; summary of the method: as §1
Danio rerio [9] = species on record: Danio rerio; test: Depigmentation effect on zebrafish assessed as increase in binary threshold incubated for 63 hrs post fertilization by microscopic analysis; format: functional, organism-based; summary of the method: as §1
Danio rerio [10] = species on record: Danio rerio; test: Inhibition of pigmentation in zebrafish assessed as increase in histogram of black spots pre-treated with 0.2 mM compound at 9 hrs post fertilization followed by mock treatment for 37 hrs by microscopic analysis; format: functional, organism-based
Danio rerio [11] = species on record: Danio rerio; test: Inhibition pigmentation in zebrafish assessed as increase in binary threshold pre-treated with 0.2 mM compound at 9 hrs post fertilization followed by mock treatment for 37 hrs by microscopic analysis; format: functional, organism-based
Danio rerio [12] = species on record: Danio rerio; test: Inhibition of alpha-MSH-induced pigmentation in zebrafish assessed as increase in histogram of black spots pre-treated with 0.2 mM compound at 9 hrs post fertilization followed by compound exposure for 37 hrs by microscopic analysis; format: functional, organism-based
Danio rerio [13] = species on record: Danio rerio; test: Inhibition of pigmentation in zebrafish assessed as decrease in size of black spots pre-treated with 0.2 mM compound at 9 hrs post fertilization followed by mock treatment for 37 hrs by microscopic analysis; format: functional, organism-based
Danio rerio [14] = species on record: Danio rerio; test: Inhibition of pigmentation in zebrafish assessed as decrease in size of black spots pre-treated with 0.2 mM compound at 9 hrs post fertilization followed by compound exposure for 37 hrs by microscopic analysis; format: functional, organism-based
[15] = Drug degradation assessed as hydrolysis at pH 3 to 9 by HPLC analysis; format: physicochemical; settings: buffer
Danio rerio [16] = species on record: Danio rerio; test: Inhibition of alpha-MSH-induced pigmentation in zebrafish assessed as decrease in size of black spots pre-treated with 0.2 mM compound at 9 hrs post fertilization followed by compound exposure for 37 hrs by microscopic analysis; format: functional, organism-based
Danio rerio [17] = species on record: Danio rerio; test: Inhibition pigmentation in zebrafish assessed as increase in binary threshold pre-treated with 0.2 mM compound at 9 hrs post fertilization followed by compound exposure for 37 hrs by microscopic analysis; format: functional, organism-based
Danio rerio [18] = species on record: Danio rerio; test: Inhibition of alpha-MSH-induced pigmentation in zebrafish assessed as increase in binary threshold pre-treated with 0.2 mM compound at 9 hrs post fertilization followed by compound exposure for 37 hrs by microscopic analysis; format: functional, organism-based
Danio rerio [19] = species on record: Danio rerio; test: Inhibition of pigmentation in zebrafish assessed as increase in histogram of black spots pre-treated with 0.2 mM compound at 9 hrs post fertilization followed by compound exposure for 37 hrs by microscopic analysis; format: functional, organism-based

SMILES | Drug degradation ([1]; TDE = time-dependent effect) | Activity [2] | Stability [3] | logP [4] | Activity (Danio rerio [5]) | Activity (Danio rerio [6]) | Stability [7] | Stability [1] | Activity (Danio rerio [8]) | Activity (Danio rerio [9]) | inhibition (Danio rerio [10]) | inhibition (Danio rerio [11]) | inhibition (Danio rerio [12]) | inhibition (Danio rerio [13]) | inhibition (Danio rerio [14]) | Stability [15] | inhibition (Danio rerio [16]) | inhibition (Danio rerio [17]) | inhibition (Danio rerio [18]) | inhibition (Danio rerio [19])
Oc1ccc(O)cc1 [HYDROQUINONE] | tde | Toxic | Unstable | 0.25 | – | – | – | – | – | – | – | – | – | – | – | – | – | – | – | –
COCCOCCOCCOCC(=O)Oc1ccc(O)cc1 | – | Toxic | Stable | -0.036 | Dose-dependent effect | Dose-dependent effect | Unstable | Stable | Dose-dependent effect | Dose-dependent effect | – | – | – | – | – | – | – | – | – | –
COCCOCCOCCOCCOc1ccc(O)cc1 | – | Non-toxic | Stable | -0.026 | Dose-dependent effect | Dose-dependent effect | – | Stable | Dose-dependent effect | Dose-dependent effect | inactive | inactive | Active | inactive | Active | Stable | Active | Active | Active | Active
